Measured values: ChEMBL document CHEMBL1165969, “Synthesis and cytotoxicity of novel indirubin-5-carboxamides” (Bioorg Med Chem, 2010)
≈ marks a conversion by molar mass, not a printed value.

Columns and labels:
[1] = Antiproliferative activity against human LXFL 529L cells after 3 days by sulforhodamine B assay; assay type: functional, cell-based
Outline: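 Cells kept at 37 °C in humidified 5% CO2 in RPMI 1640 with 10% heat-inactivated FBS, penicillin (100 units/mL) and streptomycin, and checked for mycoplasma. Seeded, grown 24 h, then exposed to drug for 3 days in serum-containing medium. Fixed with 50% TCA solution for 1 h at 4 °C, stained with 0.4% SRB, dye eluted in 10 mM Tris pH 10.5, read at 570 nm. Growth expressed as % T/C; IC50 derived.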

[2] = Solubility in water by spectrophotometry; assay type: physicochemical

solubility [2] [µg/mL]	SMILES	IC50 ([1]; Homo sapiens, LXFL 529L, 72 h) [µM]	IC50 ([1]; lxfl 529l) [µM]
21 (≈ 43.5 µM)	O=C1Nc2ccc(C(=O)N(CCO)CCO)cc2/C1=C1/Nc2ccccc2/C1=N\OCC(O)CO (configuration not stated)	43	
41 (≈ 134 µM)	O=C1Nc2ccc(C(=O)O)cc2/C1=C1/Nc2ccccc2C1=O	7	
53000	COS(=O)(=O)[O-].C[N+](C)(C)CCNC(=O)c1ccc2c(c1)/C(=C1/Nc3ccccc3C1=O)C(=O)N2	8.6	
1000 (≈ 2570 µM)	CN1CCN(C(=O)c2ccc3c(c2)/C(=C2/Nc4ccccc4C2=O)C(=O)N3)CC1	3.9	
6.8 (≈ 17.3 µM)	O=C1Nc2ccc(C(=O)N(CCO)CCO)cc2/C1=C1/Nc2ccccc2C1=O	4.7	
60000	COS(=O)(=O)[O-].C[N+]1(C)CCN(C(=O)c2ccc3c(c2)/C(=C2/Nc4ccccc4C2=O)C(=O)N3)CC1		3.5
35.4 (≈ 90.7 µM)	CN(C)CCN(C)C(=O)c1ccc2c(c1)/C(=C1/Nc3ccccc3C1=O)C(=O)N2	5.4	
55.5 (≈ 145 µM)	O=C1Nc2ccc(C(=O)Nc3cccnc3)cc2/C1=C1/Nc2ccccc2C1=O	> 10	
580 (≈ 1370 µM)	CN(C)c1ccc(NC(=O)c2ccc3c(c2)/C(=C2/Nc4ccccc4C2=O)C(=O)N3)cc1	1.2	
9.5 (≈ 27.2 µM)	O=C1Nc2ccc(C(=O)NCCO)cc2/C1=C1/Nc2ccccc2C1=O	9.2	
42 (≈ 81.8 µM)	COc1ccc2c(c1)/C(=C1/Nc3ccccc3/C1=N\OCCO[C@@H]1O[C@H](CO)[C@@H](O)[C@H](O)[C@H]1O)C(=O)N2	0.5	
179 (≈ 491 µM)	O=C1Nc2ccc(C(=O)NCCO)cc2/C1=C1/Nc2ccccc2/C1=N\O	4.5	

The remaining lines, values behind:

SMILES	solubility [2] [µg/mL]	IC50 ([1]; Homo sapiens, LXFL 529L, 72 h) [µM]	IC50 ([1]; lxfl 529l) [µM]
O=C1Nc2ccc(C(=O)NC[C@H](O)[C@@H](O)[C@H](O)[C@H](O)CO)cc2/C1=C1/Nc2ccccc2C1=O	21.6 (≈ 46 µM)	> 30	
O=C1Nc2ccc(C(=O)N(CCO)CCO)cc2/C1=C1/Nc2ccccc2/C1=N\O	523 (≈ 1280 µM)	5.9	
O=C1Nc2ccc(C(=O)N3CCNCC3)cc2/C1=C1/Nc2ccccc2C1=O	4.2 (≈ 11.2 µM)	3.2	
CN(C)CCN(C)C(=O)c1ccc2c(c1)/C(=C1/Nc3ccccc3/C1=N\OCCO[C@@H]1O[C@H](CO)[C@@H](O)[C@H](O)[C@H]1O)C(=O)N2	> 380	> 10	
CN(C)CCNC(=O)c1ccc2c(c1)/C(=C1/Nc3ccccc3C1=O)C(=O)N2	13 (≈ 34.5 µM)	2.3	
CN1CCN(CCNC(=O)c2ccc3c(c2)/C(=C2/Nc4ccccc4C2=O)C(=O)N3)CC1.Cl	> 2000		6
CN(CC[N+](C)(C)C)C(=O)c1ccc2c(c1)/C(=C1/Nc3ccccc3C1=O)C(=O)N2.[I-]	1600	5.7	
CN1CCN(c2ccc(NC(=O)c3ccc4c(c3)/C(=C3/Nc5ccccc5/C3=N\O)C(=O)N4)cc2)CC1	1600 (≈ 3240 µM)	4.2	
C[N+]1(C)CCN(C(=O)c2ccc3c(c2)/C(=C2/Nc4ccccc4C2=O)C(=O)N3)CC1.[I-]	2450	2.5	
O=C1Nc2ccccc2/C1=C1/Nc2ccccc2C1=O [INDIRUBIN]		10	
CN(C)CCN(C)C(=O)c1ccc2c(c1)/C(=C1/Nc3ccccc3/C1=N\O)C(=O)N2	6400 (≈ 15800 µM)	2.2	
CN1CCN(CCNC(=O)c2ccc3c(c2)/C(=C2/Nc4ccccc4C2=O)C(=O)N3)CC1	700 (≈ 1620 µM)	7.8	
